Experimental data gathered from unrelated publications.
Each line is one published result; the experiments were not run side by side.
Target: Serine/threonine-protein kinase N2 (PKN2, Homo sapiens, UniProt Q16513)

Compound	effect on	mode	method	tested at	measurement	value
C=CC(=O)N1CCC([C@@H]2CCNc3c(C(N)=O)c(-c4ccc(Oc5ccccc5)cc4)nn32)CC1	enzyme activity	inhibitor	–	1 µM	inhibition	24%
CCCCC(=O)Nc1ccc(-c2ccc3ncn(CCC)c(=O)c3c2)cn1	binding	–	competition with immobilised ligand	0.5 µM	remaining binding	87%
CC#CC(=O)N1CCC[C@H]1c1nc(-c2ccc(C(=O)Nc3ccccn3)cc2)c2c(N)nccn12	enzyme activity	inhibitor	–	1 µM	inhibition	0%
C1=C/COCc2cc(ccc2OCCN2CCCC2)Nc2nccc(n2)-c2cccc(c2)COC/1	binding	–	–	0.1 µM	remaining binding	100%
CN1CCN(C(=O)c2ccc(NC(=O)Nc3ccc(N(C)c4ccnc(Nc5ccc(CS(C)(=O)=O)cc5)n4)cc3)cc2)CC1	binding	–	–	1 µM	remaining binding	100%
Cc1cc(O)c(-c2ccc([C@@H](C)CN(C)C)cc2)c2c1[nH]c(=O)c1sccc12	enzyme activity	inhibitor	–	0.1 µM	inhibition	13.8%
CC(C)S(=O)(=O)c1ccc2nccc(Nc3ccc4sc(C5CCCC5)nc4c3)c2c1	enzyme activity	inhibitor	–	1 µM	activity vs control	116%
Cc1ccc(NC(=O)c2ccnc(C(F)(F)F)c2)cc1-c1cc(OCCO)nc(N2CCOCC2)c1	binding	–	–	1 µM	remaining binding	89%
